The text below walks through data of PubChem BioAssay.

Molecules are shown by their SMILES. Activity calls are given as the source filed them.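 The calls were made as follows, unless noted: active = potentiation averaged over duplicate wells exceeding buffer-only control mean by more than 3 SD; inactive = the rest.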

Experiment [1] is described as follows: nonspecific flux increase, KCNQ1-free cells – parental CHO cells, counter-screen for KCNQ1 potentiator project (AID 493006;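 active = duplicate-averaged activation above buffer control mean plus 5 SD of those controls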). The following applies: parental CHO-K1 cells, FluxOR thallium flux, at 10 µM; stronger effect = higher value. The procedure, abridged:
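Assay system: parental CHO-K1 cells lacking KCNQ1, loaded with FluxOR thallium dye; timing: dye 90 min RT, compound 20 min RT; signal: kinetic thallium-flux fluorescence; repeats: duplicate wells per compound, percent values averaged; benchmarks: buffer and R-L3 controls; reagent: Potassium/thallium depolarization pulse; read-out: fluorescence change ratio scaled 0% buffer, 100% R-L3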

The target of experiment [2] is Potassium voltage-gated channel subfamily KQT member 1 (Homo sapiens) (UniProt P51787). Put plainly: enhancement of KCNQ1 channel thallium flux – FluxOR thallium flux, CHO cells, duplicates, confirmation (AID 493007).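 As to outcome: cells depolarized by a potassium plus thallium sulfate stimulus after compound.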 Conditions: KCNQ1 cell line, FluxOR thallium flux fluorescence, at 10 µM; stronger effect = higher value, % of reference activator effect, buffer zero. The method, boiled down: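 material = CHO cells stably expressing the KCNQ1 potassium channel | repeats = duplicate wells per compound | measure = percent activation between buffer and R-L3 responses | signal = FluxOR thallium-flux fluorescence, kinetic read | schedule = FluxOR dye loading 90 min, compound exposure 20 min, room temperature | control set = buffer and R-L3 controls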
Potassium voltage-gated channel subfamily KQT member 1 (Homo sapiens), sequence (P51787 whole entry, looked up): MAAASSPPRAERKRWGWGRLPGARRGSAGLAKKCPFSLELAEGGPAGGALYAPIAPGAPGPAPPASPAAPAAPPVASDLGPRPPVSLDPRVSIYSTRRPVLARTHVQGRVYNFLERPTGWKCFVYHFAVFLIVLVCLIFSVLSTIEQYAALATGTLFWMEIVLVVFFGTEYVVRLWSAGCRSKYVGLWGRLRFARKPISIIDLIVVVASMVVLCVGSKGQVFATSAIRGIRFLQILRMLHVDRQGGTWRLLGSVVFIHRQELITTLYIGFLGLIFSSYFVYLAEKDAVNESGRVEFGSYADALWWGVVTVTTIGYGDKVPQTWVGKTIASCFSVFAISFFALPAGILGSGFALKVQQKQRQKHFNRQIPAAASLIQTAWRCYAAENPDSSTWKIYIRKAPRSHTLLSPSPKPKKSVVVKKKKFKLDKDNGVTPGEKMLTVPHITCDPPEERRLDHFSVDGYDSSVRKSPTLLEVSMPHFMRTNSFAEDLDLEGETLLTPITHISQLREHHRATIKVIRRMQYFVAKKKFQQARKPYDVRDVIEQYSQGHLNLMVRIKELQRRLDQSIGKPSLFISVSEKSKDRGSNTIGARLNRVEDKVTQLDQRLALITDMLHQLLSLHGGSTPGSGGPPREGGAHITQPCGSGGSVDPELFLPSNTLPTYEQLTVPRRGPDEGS

The target in experiment [3] is Potassium voltage-gated channel subfamily KQT member 2 (Rattus norvegicus) (UniProt O88943). Put plainly: KCNQ2 thallium flux enhancement – KCNQ2-CHO-K1 cells, selectivity assay for KCNQ1 potentiator project (AID 493009;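 active = mean duplicate potentiation above the buffer control mean plus 5 SD of buffer wells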;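 also: assay conditions were tuned for KCNQ1 rather than KCNQ2 modulators; signal is max minus min fluorescence divided by baseline after thallium stimulus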). The following applies: FluxOR thallium flux fluorescence, at 10 µM; stronger effect = higher value, scaled: buffer 0, activator control 100.
Potassium voltage-gated channel subfamily KQT member 2 (Rattus norvegicus), sequence (O88943 whole entry, looked up): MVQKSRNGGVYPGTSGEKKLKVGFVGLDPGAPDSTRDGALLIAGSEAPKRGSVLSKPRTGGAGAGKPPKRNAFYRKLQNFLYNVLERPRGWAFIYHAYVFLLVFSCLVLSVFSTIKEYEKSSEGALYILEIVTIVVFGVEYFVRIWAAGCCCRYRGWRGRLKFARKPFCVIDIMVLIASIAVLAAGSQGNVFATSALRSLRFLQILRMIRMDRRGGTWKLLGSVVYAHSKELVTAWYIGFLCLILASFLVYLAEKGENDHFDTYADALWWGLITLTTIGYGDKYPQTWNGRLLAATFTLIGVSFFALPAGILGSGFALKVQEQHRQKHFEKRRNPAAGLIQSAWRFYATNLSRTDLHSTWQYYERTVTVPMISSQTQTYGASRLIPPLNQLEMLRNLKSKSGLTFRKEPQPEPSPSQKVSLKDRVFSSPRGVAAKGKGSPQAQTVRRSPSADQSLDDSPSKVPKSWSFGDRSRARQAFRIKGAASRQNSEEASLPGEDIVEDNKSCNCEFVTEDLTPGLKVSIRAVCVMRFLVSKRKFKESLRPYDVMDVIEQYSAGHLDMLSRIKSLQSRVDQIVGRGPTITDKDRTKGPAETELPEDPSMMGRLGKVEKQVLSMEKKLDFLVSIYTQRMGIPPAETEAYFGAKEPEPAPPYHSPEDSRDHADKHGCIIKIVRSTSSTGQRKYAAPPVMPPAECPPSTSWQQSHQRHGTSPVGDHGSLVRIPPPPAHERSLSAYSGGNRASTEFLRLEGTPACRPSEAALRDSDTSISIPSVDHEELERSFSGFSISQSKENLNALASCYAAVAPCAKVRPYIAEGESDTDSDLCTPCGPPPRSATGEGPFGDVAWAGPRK
The target of experiment [4] is Potassium voltage-gated channel subfamily KQT member 1 (Homo sapiens) (UniProt P51787). Put plainly: KCNQ1 activators by electrophysiology – IonWorks patch clamp, KCNQ1-CHO cells, orthogonal assay for KCNQ1 potentiator project, confirmation (AID 493184;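 active = current rise at least 3 SD above the untreated control mean in each of two repeat wells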;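 as to current potentiation: percent change of the same well's current before compound addition so 0% = no change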). Conditions: automated patch clamp current, at 10 µM; stronger effect = higher value. The method, boiled down:
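Assay system – CHO cells carrying KCNQ1 · Medium – pH 7.4 external bath · Probe or stimulus – depolarizing pulse to +40 mV from -90 mV · Compound dosing – one dose, 10 µM final · Measured by – automated perforated-patch electrophysiology · Measure – % potentiation of steady-state current relative to pre-compound · Repeats – two replicates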
(The patch-clamp technique gives a direct electrical read-out from membranes.)

In experiment [5] the target is Potassium voltage-gated channel subfamily E member 1 (Homo sapiens) + Potassium voltage-gated channel subfamily KQT member 1 (Homo sapiens) (UniProt P15382+P51787). Put plainly: KCNQ1-E1 channel activation – thallium flux, CHO-K1 KCNQ1/E1 cells, selectivity assay for KCNQ1 potentiator project, confirmation (AID 493186;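 active = mean duplicate activation above the buffer control mean plus 5 SD of those controls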). The following applies: FluxOR thallium flux, at 10 µM; stronger effect = higher value. The method, boiled down:
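Assay system: CHO-K1 cells with KCNQ1/E1 | Dosing: Single compound concentration per well | Incubation: Dye 90 min, compound 20 min, room temperature | Measured by: FluxOR Tl+ flux fluorescence, kinetic read | Controls: Buffer low control, R-L3 high control | Replicates: Duplicate wells per compound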

Potassium voltage-gated channel subfamily E member 1 (Homo sapiens) + Potassium voltage-gated channel subfamily KQT member 1 (Homo sapiens), sequence (P51787 whole entry, looked up): as the sequence (P51787 whole entry, looked up) above

As to `Cc1ccccc1C(OCCN(C)C)C1CCCCC1` (stereo not given), the result in experiment [1], in experiment [2], in experiment [3], in experiment [4] and in experiment [5] was inactive.

`Cc1ccc(C)c(/C=N/n2cc(-c3ccccc3)[nH]c2=S)c1`: the outcome in experiment [1], in experiment [3], in experiment [4] and in experiment [5] was inactive. In experiment [2], the potentiation is 24.5% (active).

As for `Fc1ccc(/C=N/n2c(C3CCCCC3)n[nH]c2=S)cc1`, the result in experiment [1], in experiment [2], in experiment [3], in experiment [4] and in experiment [5] was inactive.

`COc1ccc(OCC(=O)NC(=S)NNC(=O)COc2ccc(Br)cc2Cl)cc1`: the result in experiment [1], in experiment [3], in experiment [4] and in experiment [5] was inactive. Further, the potentiation in experiment [2] was 18.5% (active).

With `CSc1nc(SCC(=O)O)c2sc3nc(-c4ccccc4)c4c(c3c2n1)CCC4`, the result in experiment [1], in experiment [3], in experiment [4] and in experiment [5] was inactive. In addition, the potentiation in experiment [2] was 30% (active).

For the compound `Cc1ccc(-n2c(C)cc(/C=N/NC(=O)c3ccncc3)c2C)cc1C`, the outcome in experiment [1], in experiment [3], in experiment [4] and in experiment [5] was inactive. Also, the potentiation in experiment [2] is 30% (active).

`Cn1c(=O)c2c(ncn2CC(=O)N/N=C/C(Cl)=C/c2ccccc2)n(C)c1=O`: the result in experiment [1], in experiment [2], in experiment [3], in experiment [4] and in experiment [5] was inactive.

`Cc1ccc(-c2csc(NC(=O)Cc3ccc(F)cc3)n2)o1`: the outcome in experiment [1], in experiment [2], in experiment [3], in experiment [4] and in experiment [5] was inactive.

With `O=C(CC(c1ccccc1)c1ccccc1)Nc1ncn[nH]1`, the outcome in experiment [1], in experiment [2], in experiment [3], in experiment [4] and in experiment [5] was inactive.

For `Cc1c(C(=O)Nc2ccc(F)cc2)oc2ccc(S(=O)(=O)N3CC(C)CC(C)C3)cc12` (stereo not given), the outcome in experiment [1], in experiment [2], in experiment [3], in experiment [4] and in experiment [5] was inactive.

Turning to `CCOC(=O)c1ccc(N2C(=O)C3ON(c4ccccc4)C(c4ccco4)C3C2=O)cc1` (stereo not given), the outcome in experiment [1], in experiment [2], in experiment [3], in experiment [4] and in experiment [5] was inactive.

With `Cc1cccc(NC(=S)c2nc3ccccc3s2)c1`, the outcome in experiment [1], in experiment [4] and in experiment [5] was inactive. The results for the potentiation in experiment [2] and in experiment [3] were 146% (active) and 219% (active), respectively.

For `COc1ccccc1N1CCN(C(=O)C2CCN(C(=O)c3cccc(Cl)c3)CC2)CC1`, the outcome in experiment [1], in experiment [2], in experiment [3], in experiment [4] and in experiment [5] was inactive.

`S=c1[nH]c(-c2ccccc2)cn1/N=C/c1ccc(Br)cc1`: the result in experiment [1], in experiment [2], in experiment [3], in experiment [4] and in experiment [5] was inactive.

Consider `COc1ccc(C(=O)NNC(=O)C(=O)NCc2ccccc2)cc1`, for which the result in experiment [1], in experiment [4] and in experiment [5] was inactive. The values for the potentiation in experiment [2] and in experiment [3] were 29% (active) and 144% (active), respectively.

As to `CC(=O)c1cccc(OCc2cc(C(=O)N(C)C(C)c3ccccn3)no2)c1` (stereo not given), the outcome in experiment [1], in experiment [2], in experiment [3], in experiment [4] and in experiment [5] was inactive.

Regarding `CCn1c(SCC(=O)c2cccs2)nnc1-c1cccs1`, the outcome in experiment [1], in experiment [2], in experiment [3], in experiment [4] and in experiment [5] was inactive.

As for `CN1CCN(C(c2ccc(Cl)cc2)c2cc(Cl)c3cccnc3c2O)CC1` (stereo not given), the outcome in experiment [1], in experiment [2], in experiment [3], in experiment [4] and in experiment [5] was inactive.

For the compound `COc1cccc(NC(=S)NC(=O)c2c(Cl)c(C)nn2C)c1`, the result in experiment [1], in experiment [2], in experiment [3], in experiment [4] and in experiment [5] was inactive.

For `CCn1c(O)c(N=NC(=S)NCC2CCCO2)c2ccccc21` (stereo not given), the outcome in experiment [1], in experiment [2], in experiment [3], in experiment [4] and in experiment [5] was inactive.

As to `CC(NC(=O)c1ccco1)C(=O)N(C)Cc1ccc(C(F)(F)F)cc1` (stereo not given), the result in experiment [1], in experiment [2], in experiment [3], in experiment [4] and in experiment [5] was inactive.

Turning to `CCC(C)NC(=O)Cn1c(-c2ccccc2)cc(C(C)=O)c1C` (stereo not given), the outcome in experiment [1], in experiment [3], in experiment [4] and in experiment [5] was inactive. Besides, in experiment [2], the potentiation is 22% (active).

With `CCn1c(CN2CCN(c3ccc(OC)cc3)CC2)nc2cc(S(=O)(=O)N(C)C)ccc21`, the result in experiment [1], in experiment [2], in experiment [3], in experiment [4] and in experiment [5] was inactive.

Regarding `CC(=O)/C(=N/Nc1ccc([N+](=O)[O-])cc1)N1CCCc2ccccc21`, the outcome in experiment [1], in experiment [2], in experiment [3], in experiment [4] and in experiment [5] was inactive.

For the compound `COc1nccnc1NS(=O)(=O)c1ccc(NC(=S)NC(=O)c2ccccc2F)cc1`, the outcome in experiment [1], in experiment [2], in experiment [3], in experiment [4] and in experiment [5] was inactive.

Take `CCOC(=O)c1oc2ccc(S(=O)(=O)n3nc(-c4ccc(OC)cc4)cc3N)cc2c1C`: the result in experiment [1], in experiment [2], in experiment [3] and in experiment [5] was inactive. Also, the current potentiation in experiment [4] is 15.4% (active).

As to `O=C(NC(=S)Nc1cc(C(F)(F)F)ccc1Cl)c1ccccc1`, the result in experiment [1], in experiment [2], in experiment [3], in experiment [4] and in experiment [5] was inactive.

On to `O=C(N/N=C/c1ccc([N+](=O)[O-])o1)c1sc2ccccc2c1Cl`, for which the outcome in experiment [1], in experiment [2], in experiment [3], in experiment [4] and in experiment [5] was inactive.

`CC12CCC(C(=O)N(CSC(=S)N/N=C\c3ccccc3)C1=O)C2(C)C` (stereo not given): the outcome in experiment [1], in experiment [3], in experiment [4] and in experiment [5] was inactive. Further, the potentiation in experiment [2] is 33.5% (active).

`CCCCn1c(=O)[nH]c(=O)c2c1nc(Cn1ncc(Cl)c(Cl)c1=O)n2CCC`: the outcome in experiment [1], in experiment [2], in experiment [3], in experiment [4] and in experiment [5] was inactive.
